Laboratory results from ChEMBL document CHEMBL1759933, “Synthesis, human monoamine oxidase inhibitory activity and molecular docking studies of 3-heteroarylcoumarin derivatives” (Eur J Med Chem, 2011).

Legend:
[1] = target: T1, Amine oxidase [flavin-containing] A (Homo sapiens, UniProt P21397); assay: Inhibition of human recombinant MAO-A expressed in BTI-TN-5B1-4 cells assessed as H2O2 production using para-tyramine substrate at 100 uM by fluorimetric method; type: cell-based; settings: bti-tn-5b1-4, 100 µM
T1 sequence (P21397 whole entry): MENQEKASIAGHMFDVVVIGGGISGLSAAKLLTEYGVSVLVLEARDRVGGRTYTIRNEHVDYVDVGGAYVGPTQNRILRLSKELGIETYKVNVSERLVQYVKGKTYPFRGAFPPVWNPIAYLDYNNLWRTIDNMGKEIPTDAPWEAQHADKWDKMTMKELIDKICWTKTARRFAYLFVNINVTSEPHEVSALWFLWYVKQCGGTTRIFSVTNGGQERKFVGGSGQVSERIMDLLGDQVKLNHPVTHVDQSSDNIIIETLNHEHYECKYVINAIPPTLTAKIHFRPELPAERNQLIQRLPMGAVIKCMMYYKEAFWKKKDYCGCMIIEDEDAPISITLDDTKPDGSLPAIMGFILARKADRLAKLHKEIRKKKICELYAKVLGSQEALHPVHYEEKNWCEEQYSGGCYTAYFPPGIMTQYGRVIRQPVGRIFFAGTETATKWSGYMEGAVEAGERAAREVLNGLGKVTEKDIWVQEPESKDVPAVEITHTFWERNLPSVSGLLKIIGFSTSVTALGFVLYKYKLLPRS

Homo sapiens = organism: Homo sapiens; assay: Selectivity index, ratio of IC50 for human recombinant MAO-A to IC50 for human recombinant MAO-B
Summary of the method: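 SI is IC50(hMAO-A)/IC50(hMAO-B), from IC50s measured by Amplex Red/HRP fluorimetry of p-tyramine-driven H2O2 with baculovirus-expressed human isoforms (mean of five experiments each). Where no MAO-A IC50 was reached, the highest concentration tested was taken as that IC50.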

[2] = target: T2, Amine oxidase [flavin-containing] B (Homo sapiens, UniProt P27338); assay: Inhibition of human recombinant MAO-B expressed in BTI-TN-5B1-4 cells assessed as H2O2 production using para-tyramine substrate by fluorimetric method; type: cell-based
T2 sequence (P27338 whole entry): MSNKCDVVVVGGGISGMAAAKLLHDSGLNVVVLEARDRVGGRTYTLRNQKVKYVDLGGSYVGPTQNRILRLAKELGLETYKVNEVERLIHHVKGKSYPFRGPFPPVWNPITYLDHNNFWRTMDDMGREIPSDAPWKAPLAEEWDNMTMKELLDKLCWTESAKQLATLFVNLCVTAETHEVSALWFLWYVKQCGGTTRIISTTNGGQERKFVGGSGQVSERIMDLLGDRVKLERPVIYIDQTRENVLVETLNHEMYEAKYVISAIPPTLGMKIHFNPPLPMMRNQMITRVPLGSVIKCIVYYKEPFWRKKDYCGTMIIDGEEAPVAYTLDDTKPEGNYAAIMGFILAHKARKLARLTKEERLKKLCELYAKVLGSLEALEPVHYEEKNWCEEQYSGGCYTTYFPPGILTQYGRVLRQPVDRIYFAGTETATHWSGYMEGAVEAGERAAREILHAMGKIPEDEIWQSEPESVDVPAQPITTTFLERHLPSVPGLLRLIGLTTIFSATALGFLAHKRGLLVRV

[3] = target: T1, Amine oxidase [flavin-containing] A; assay: Inhibition of human recombinant MAO-A expressed in BTI-TN-5B1-4 cells assessed as H2O2 production using para-tyramine substrate by fluorimetric method; type: cell-based
[4] = target: T2, Amine oxidase [flavin-containing] B; assay: Inhibition of human recombinant MAO-B expressed in BTI-TN-5B1-4 cells assessed as H2O2 production using para-tyramine substrate at 100 uM by fluorimetric method; type: cell-based; settings: bti-tn-5b1-4, 100 µM

SMILES	inhibition (INH) [1]	Ratio IC50 (Homo sapiens)	IC50 [2] [µM]	IC50 [3] [µM]	inhibition (INH) [4]
O=c1oc2ccccc2cc1-c1cccs1	Not Active	> 15	6.37		
COc1ccc2cc(-c3ccsc3)c(=O)oc2c1		> 75	0.0556	4.16	
COc1cc(OC)c2cc(-c3cccs3)c(=O)oc2c1	Not Active				Not Active
COc1cc(OC)c2cc(-c3ccsc3)c(=O)oc2c1	Not Active				Not Active
O=c1oc2ccccc2cc1-c1ccsc1	Not Active	> 7.5	13.3		
COc1ccc2cc(-c3c[nH]c4ccccc34)c(=O)oc2c1		> 210	0.046	9.67	
COc1ccc2oc(=O)c(-c3ccsc3)cc2c1	Not Active	> 428	0.234		
COc1ccc2oc(=O)c(-c3c[nH]c4ccccc34)cc2c1	Not Active				Not Active
COc1ccc2cc(-c3cccs3)c(=O)oc2c1	Not Active	> 380	0.263		
O=c1oc2ccccc2cc1-c1c[nH]c2ccccc12	Not Active	> 52	1.92		
COc1cc(OC)c2cc(-c3c[nH]c4ccccc34)c(=O)oc2c1	Not Active				Not Active
COc1ccc2oc(=O)c(-c3cccs3)cc2c1	Not Active	> 158	0.634		
